Converted amounts (≈) assume the structure as drawn.
Experiments:
[1] = tested on: Histoplasma capsulatum; assay: Antifungal activity against Histoplasma capsulatum G217B ATCC 26032 at pH 7 measured over 5 days; type: functional, organism-based; details: G217B ATCC 26032, 120 h
How it was run: (§1)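 Yeasts pre-grown in HMM (37 °C, 5% CO2) to exponential phase, counted by hemacytometer, diluted into RPMI buffered with 25 mM HEPES (pH 7.0) or 25 mM MOPS (pH 5.0) at 5 x 10^5 per well; two-fold dilutions 40 to 0.078 µM, 37 °C, agitated twice daily. A595 read over 5 days, normalized to DMSO controls; 4-day data fitted by 4-parameter regression for IC50; MIC = ≤10% growth.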

[2] = tested on: Cryptococcus neoformans; assay: Antifungal activity against wild type fluconazole-sensitive Cryptococcus neoformans serotype A H99 at pH 7 measured over 4 days; type: functional, organism-based; details: var grubii H99 , 96 h
How it was run: (§2)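 YPD-grown exponential-phase yeasts, hemacytometer-counted, diluted into RPMI buffered to pH 7.0 with 25 mM HEPES (or pH 5.0 with […] for pH comparison) at 2 x 10^3 per well; two-fold series 40 to 0.078 µM, 37 °C, agitated twice daily. A595 followed over 4 days versus DMSO controls; day-3 turbidity fitted by 4-parameter regression for IC50; MIC = growth ≤10% of untreated.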

[3] = tested on: P388D1; assay: Cytotoxicity against mouse P388D1 cells assessed as reduction in cell viability after 72 hrs by resazurin-based fluorescence assay; details: P388D1, 72 h
How it was run: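 P388D1 cells in Ham's F-12 + 10% FBS + 2 mM L-glutamine seeded at 5 x 10^3 per well, adhered overnight, exposed to compounds 80 to 0.3 µM for 72 h. Viability read as resorufin fluorescence (530/590 nm) after 0.1 mM resazurin, pre-saturation time points, versus untreated cells; three biological replicates; IC50 by non-linear regression.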

[4] = Therapeutic index, ratio of IC50 for mouse P388D1 cells to IC50 for Histoplasma capsulatum G217B ATCC 26032; type: toxicity; details: read-out: Ratio IC50
How it was run: (§3)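 Ratio of P388D1 IC50 (72 h resazurin viability, 80 to 0.3 µM) to yeast IC50 from RPMI/HEPES pH 7.0 broth dilution with A595 turbidity and 4-parameter regression.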

[5] = Therapeutic index, ratio of IC50 for mouse P388D1 cells to IC50 for wild type Cryptococcus neoformans serotype A H99; type: toxicity; details: read-out: Ratio IC50; how it was run: as §3
[6] = Aqueous solubility of the compound at pH 5; type: physicochemical; details: aqueous medium
[7] = Aqueous solubility of the compound at pH 7; type: physicochemical; details: aqueous medium
[8] = Ratio of aqueous solubility at pH 5 to aqueous solubility at pH 7; type: physicochemical; details: buffer
[9] = tested on: Histoplasma capsulatum; assay: Antifungal activity against Histoplasma capsulatum G217B ATCC 26032 at pH 5 measured over 5 days; type: functional, organism-based; details: G217B ATCC 26032, 120 h; how it was run: as §1
[10] = tested on: Cryptococcus neoformans; assay: Antifungal activity against wild type fluconazole-sensitive Cryptococcus neoformans serotype A H99 at pH 5 measured over 4 days; type: functional, organism-based; details: var grubii H99 , 96 h; how it was run: as §2
[11] = tested on: Cryptococcus neoformans; assay: Antifungal activity against wild-type fluconazole-sensitive Cryptococcus neoformans serotype D B3501 measured over 4 days; type: functional, organism-based; details: B3501, 96 h; how it was run: as §2
[12] = tested on: Cryptococcus neoformans; assay: Antifungal activity against fluconazole-resistant Cryptococcus neoformans serotype A TES9 harboring erg11 mutant measured over 4 days; type: functional, organism-based; details: TES9, 96 h; how it was run: as §2
[13] = tested on: Cryptococcus neoformans; assay: Antifungal activity against fluconazole-resistant Cryptococcus neoformans serotype A MRL862 harboring erg11 mutant measured over 4 days; type: functional, organism-based; details: MRL862, 96 h; how it was run: as §2
[14] = tested on: Histoplasma capsulatum; assay: Antifungal activity against RFP expressing Histoplasma capsulatum infected in LacZ-expressing mouse P388D1 cells incubated for 6 days measured daily by fluorescence assay; type: functional, organism-based
How it was run: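 LacZ-expressing P388D1 macrophages (3x10^4 per well, adhered 3 h) infected with RFP Histoplasma yeasts at MOI 1:2 for 3 h, medium replaced with F-12 + 10% serum, overnight at 37 °C, then compound gradient added for 6 days. RFP fluorescence (530/590 nm) read daily; day-4 values relative to untreated infected cells fitted by non-linear regression; triplicate.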

Row | SMILES | IC50 [1] [nM] | MIC90 [1] [µM] | IC50 [2] [nM] | MIC90 [2] [µM] | IC50 [3] [nM] | selectivity ratio [4] | other results
1 | O=C(Nc1ncc(Cc2ccccc2)s1)C1CCCCC1 | 1060 | 2.5 (≈ 0.751 µg/mL) | 1360 | 2.5 (≈ 0.751 µg/mL) | > 40000 | > 38 | selectivity ratio [5]: > 29
2 | O=C(CCC1CCCCC1)Nc1ncc(Cc2ccccc2)s1 | 800 | 1.25 (≈ 0.411 µg/mL) | > 20000 | > 40 | > 40000 | > 50 | –
3 | O=C(CCC1CCCCC1)Nc1ncc(Cc2cccc3ccccc23)s1 | 600 | 1.25 (≈ 0.473 µg/mL) | > 20000 | > 40 | 27600 | 46 | –
4 | O=C(CCC1CCCCC1)Nc1ncc(CC2CCCC2)s1 | > 20000 | > 40 | > 20000 | > 40 | – | – | –
5 | O=C(Nc1ncc(Cc2cccnc2)s1)C1CCCCC1 | > 20000 | – | > 20000 | – | – | – | solubility [6]: 590 µg/mL (≈ 1960 µM); solubility [7]: 340 µg/mL (≈ 1130 µM); Ratio [8]: 1.7; IC50 [9]: > 20000 nM; MIC90 [9]: > 40 µM; IC50 [10]: > 20000 nM; MIC90 [10]: > 40 µM
6 | O=C(Nc1ncc(Cc2cccc3c2CCCC3)s1)C1CCCCC1 | > 20000 | > 40 | > 20000 | > 40 | – | – | –
7 | O=C(CCC1CCCCC1)Nc1ncc(Cc2cccc3ccsc23)s1 | 920 | 5 (≈ 1.92 µg/mL) | > 20000 | > 40 | 18900 | 21 | –
8 | O=C(Nc1ncc(Cc2csc3ccccc23)s1)C1CCCCC1 | > 20000 | > 40 | > 20000 | > 40 | – | – | –
9 | O=C(Nc1ncc(Cc2cccc3sccc23)s1)C1CCCCC1 | 200 | 0.31 (≈ 0.111 µg/mL) | 210 to 370 | 0.63 to 1.25 (≈ 0.225 to 0.446 µg/mL) | > 40000 | > 200 | selectivity ratio [5]: > 108; IC50 [11]: 160 nM; MIC90 [11]: 0.63 µM (≈ 0.225 µg/mL); IC50 [12]: 190 nM; MIC90 [12]: 0.31 µM (≈ 0.111 µg/mL); IC50 [13]: 130 nM; MIC90 [13]: 0.31 µM (≈ 0.111 µg/mL); MIC ([14]; 144 h): 2.5 µM (≈ 0.891 µg/mL); IC50 ([14]; P388D1, 144 h): 1210 nM
10 | O=C(Nc1ncc(Cc2cccc3ccoc23)s1)C1CCCCC1 | 420 | 1.25 (≈ 0.426 µg/mL) | 620 | 2.5 (≈ 0.851 µg/mL) | > 40000 | > 95 | selectivity ratio [5]: > 65; IC50 [11]: 320 nM; MIC90 [11]: 0.63 µM (≈ 0.214 µg/mL); IC50 [12]: 410 nM; MIC90 [12]: 0.63 µM (≈ 0.214 µg/mL); IC50 [13]: 150 nM; MIC90 [13]: 0.63 µM (≈ 0.214 µg/mL)
11 | O=C(CCC1CCCCC1)Nc1ncc(Cc2cccc3c2CCCC3)s1 | 900 | 2.5 (≈ 0.956 µg/mL) | > 20000 | > 40 | 24300 | 27 | –
12 | O=C(Nc1ncc(Cc2cccc3nsnc23)s1)C1CCCCC1 | 1540 | 2.5 (≈ 0.896 µg/mL) | 1520 | 5 (≈ 1.79 µg/mL) | > 40000 | > 26 | selectivity ratio [5]: > 26
13 | O=C(CCC1CCCCC1)Nc1ncc(C(=O)c2cccc3ccccc23)s1 | 640 | 1.25 (≈ 0.491 µg/mL) | > 20000 | > 40 | > 40000 | > 63 | –
14 | O=C(CCC1CCCCC1)Nc1ncc(Cc2csc3ccccc23)s1 | 270 | 0.63 (≈ 0.242 µg/mL) | > 20000 | > 40 | 16900 | 63 | –
